According to ChEMBL document CHEMBL1132270, “Synthesis and structure-activity relationships of a new model of arylpiperazines. 4. 1-[omega-(4-Arylpiperazin-1-yl)alkyl]-3-(diphenylmethylene) - 2, 5-pyrrolidinediones and -3-(9H-fluoren-9-ylidene)-2, 5-pyrrolidinediones: study of the steric requirements of the terminal amide fragment on 5-HT1A …” (J Med Chem, 1999):

Assays:
D(2) dopamine receptor = D(2) dopamine receptor (Rattus norvegicus, UniProt P61169); assay: In vitro binding affinity towards Dopamine receptor D2 of rat striatal membranes using [3H]- raclopride
Chain of D(2) dopamine receptor (P61169 whole entry): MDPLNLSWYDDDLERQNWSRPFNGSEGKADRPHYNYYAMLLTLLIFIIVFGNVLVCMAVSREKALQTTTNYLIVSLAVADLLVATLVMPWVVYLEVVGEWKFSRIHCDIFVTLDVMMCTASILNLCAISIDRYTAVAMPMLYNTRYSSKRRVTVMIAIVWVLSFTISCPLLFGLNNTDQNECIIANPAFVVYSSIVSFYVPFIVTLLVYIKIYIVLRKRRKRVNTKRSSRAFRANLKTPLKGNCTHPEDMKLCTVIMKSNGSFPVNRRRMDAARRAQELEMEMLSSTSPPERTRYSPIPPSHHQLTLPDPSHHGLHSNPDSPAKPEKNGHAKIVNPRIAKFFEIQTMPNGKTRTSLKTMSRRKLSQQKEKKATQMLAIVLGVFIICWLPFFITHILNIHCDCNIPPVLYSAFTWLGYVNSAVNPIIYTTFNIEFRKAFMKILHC
Method in brief: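 Male Sprague–Dawley rat (180–200 g) striatal membranes (125–150 μg protein) incubated 60 min at 25 °C with 0.8 nM [3H]raclopride in 50 mM Tris-HCl pH 7.4 with 120 mM NaCl, 5 mM KCl, 2 mM CaCl2, 1 mM MgCl2, 0.1% ascorbic acid. Nonspecific: 1 μM (+)-butaclamol. Filtration, scintillation counting; IC50 fitted, Ki by Cheng–Prusoff; mean ± SEM of 2–4 triplicate experiments.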

[1] = target: T1, Adrenergic receptor alpha-1 (Rattus norvegicus, UniProt P15823+P23944+P43140); assay: In vitro binding affinity was evaluated on alpha-1 adrenergic receptor from rat cerebral cortex by using [3H]prazosin as radioligand; assay type: tissue-based
T1 sequence (P15823 whole entry): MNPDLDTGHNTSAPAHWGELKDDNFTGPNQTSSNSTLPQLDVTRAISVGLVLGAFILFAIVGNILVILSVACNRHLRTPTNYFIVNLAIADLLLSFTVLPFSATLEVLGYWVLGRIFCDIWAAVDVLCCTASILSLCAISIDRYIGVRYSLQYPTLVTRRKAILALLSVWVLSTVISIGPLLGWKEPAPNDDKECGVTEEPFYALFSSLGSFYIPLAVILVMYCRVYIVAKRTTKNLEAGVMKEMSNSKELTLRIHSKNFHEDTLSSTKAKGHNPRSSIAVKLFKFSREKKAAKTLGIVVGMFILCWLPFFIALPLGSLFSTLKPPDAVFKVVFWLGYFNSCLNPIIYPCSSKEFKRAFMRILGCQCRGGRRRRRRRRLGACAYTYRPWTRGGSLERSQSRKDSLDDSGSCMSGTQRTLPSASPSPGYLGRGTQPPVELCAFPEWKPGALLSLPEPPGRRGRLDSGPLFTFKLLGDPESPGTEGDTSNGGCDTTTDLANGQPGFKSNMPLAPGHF
T1 sequence (P23944 whole entry): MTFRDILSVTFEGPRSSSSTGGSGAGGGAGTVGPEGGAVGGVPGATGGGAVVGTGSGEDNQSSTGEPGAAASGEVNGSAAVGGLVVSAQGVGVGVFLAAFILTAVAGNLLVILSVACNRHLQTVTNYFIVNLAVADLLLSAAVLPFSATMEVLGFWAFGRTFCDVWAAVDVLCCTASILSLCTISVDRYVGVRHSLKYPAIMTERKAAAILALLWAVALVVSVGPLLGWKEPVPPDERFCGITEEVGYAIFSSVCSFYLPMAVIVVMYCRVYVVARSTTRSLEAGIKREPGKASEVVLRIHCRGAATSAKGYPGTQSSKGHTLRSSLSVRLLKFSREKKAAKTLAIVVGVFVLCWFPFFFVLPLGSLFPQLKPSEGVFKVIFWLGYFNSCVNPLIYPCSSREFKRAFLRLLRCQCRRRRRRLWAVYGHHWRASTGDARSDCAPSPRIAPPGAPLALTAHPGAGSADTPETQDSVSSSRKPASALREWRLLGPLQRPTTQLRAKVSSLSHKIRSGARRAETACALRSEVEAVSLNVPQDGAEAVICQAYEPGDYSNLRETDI
T1 sequence (P43140 whole entry): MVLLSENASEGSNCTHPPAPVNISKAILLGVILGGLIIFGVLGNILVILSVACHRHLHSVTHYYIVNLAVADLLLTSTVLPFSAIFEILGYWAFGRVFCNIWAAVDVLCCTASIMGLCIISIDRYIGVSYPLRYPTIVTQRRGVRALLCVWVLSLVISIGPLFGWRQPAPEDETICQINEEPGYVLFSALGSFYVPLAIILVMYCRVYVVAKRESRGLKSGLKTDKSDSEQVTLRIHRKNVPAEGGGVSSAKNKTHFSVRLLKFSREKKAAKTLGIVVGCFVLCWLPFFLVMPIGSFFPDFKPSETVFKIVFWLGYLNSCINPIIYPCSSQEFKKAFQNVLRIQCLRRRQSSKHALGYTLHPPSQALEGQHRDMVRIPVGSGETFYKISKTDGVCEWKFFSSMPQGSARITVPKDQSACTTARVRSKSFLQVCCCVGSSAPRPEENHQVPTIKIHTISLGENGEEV
Method in brief: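 Nonspecific: 10 μM phentolamine. Filter-bound radioactivity by scintillation; IC50 from competition curves, Ki by Cheng–Prusoff; mean ± SEM of 2–4 triplicate experiments.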

[2] = target: T2, 5-hydroxytryptamine receptor 1A (Rattus norvegicus, UniProt P19327); assay: Binding affinity at 5-hydroxytryptamine 1A (5-HT1A) receptor in rat cerebral cortex using [3H]8-OH-DPAT as radioligand; assay type: tissue-based
T2 sequence (P19327 whole entry): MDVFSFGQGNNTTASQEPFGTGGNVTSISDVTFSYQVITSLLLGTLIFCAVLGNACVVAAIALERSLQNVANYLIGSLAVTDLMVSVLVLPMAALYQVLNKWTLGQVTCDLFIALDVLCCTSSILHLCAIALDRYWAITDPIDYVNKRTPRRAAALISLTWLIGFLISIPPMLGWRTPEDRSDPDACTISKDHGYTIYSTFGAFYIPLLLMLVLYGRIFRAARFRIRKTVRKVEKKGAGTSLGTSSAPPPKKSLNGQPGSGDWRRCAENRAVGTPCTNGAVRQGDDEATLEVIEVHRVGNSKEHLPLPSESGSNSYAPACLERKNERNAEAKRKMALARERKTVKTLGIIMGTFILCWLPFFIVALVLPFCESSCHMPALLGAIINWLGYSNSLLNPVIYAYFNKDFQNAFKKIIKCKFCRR

Row | SMILES | Ki (D(2) dopamine receptor) | Ki [1] | Ki [2]
1 | O=C1CC(=C2c3ccccc3-c3ccccc32)C(=O)N1CCCN1CCN(c2ccccc2)CC1 | > 1 µM | 646 nM | > 1000 nM
2 | COc1ccccc1N1CCN(CN2C(=O)CC(=C3c4ccccc4-c4ccccc43)C2=O)CC1 | > 10 µM | > 1000 nM | 61 nM
3 | O=C1CC(=C2c3ccccc3-c3ccccc32)C(=O)N1CN1CCN(c2cccc(Cl)c2)CC1 | > 10 µM | 316 nM | 42 nM
4 | O=C1CC(=C2c3ccccc3-c3ccccc32)C(=O)N1CCCCN1CCN(c2ccccc2)CC1 | 0.397 µM | 60 nM | 14 nM
5 | O=C1CC(=C(c2ccccc2)c2ccccc2)C(=O)N1CCCCN1CCN(c2ccc(F)cc2)CC1 |  | 51 nM | 
6 | COc1ccccc1N1CCN(C/C=C\CN2C(=O)CC(=C(c3ccccc3)c3ccccc3)C2=O)CC1 |  |  | 237 nM
7 | O=C1CC(=C2c3ccccc3-c3ccccc32)C(=O)N1CCCN1CCN(c2cccc(C(F)(F)F)c2)CC1 | > 10 µM | > 10000 nM | > 1000 nM
8 | O=C1CC(=C2c3ccccc3-c3ccccc32)C(=O)N1CCCCN1CCN(c2cccc(Cl)c2)CC1 | > 1 µM | 249 nM | 72 nM
9 | O=C1CC(=C2c3ccccc3-c3ccccc32)C(=O)N1CN1CCN(c2ccc(F)cc2)CC1 | > 10 µM | > 1000 nM | > 1000 nM
10 | O=C1CC(=C2c3ccccc3-c3ccccc32)C(=O)N1CCCN1CCN(c2cccc(Cl)c2)CC1 | > 10 µM | > 10000 nM | > 1000 nM
11 | COc1ccccc1N1CCN(CCCN2C(=O)CC(=C3c4ccccc4-c4ccccc43)C2=O)CC1 | > 1 µM | 161 nM | 37 nM
12 | O=C1CC(=C2c3ccccc3-c3ccccc32)C(=O)N1CN1CCN(c2ccccc2)CC1 | > 10 µM | > 1000 nM | 201 nM
13 | COc1ccccc1N1CCN(CCN2C(=O)CC(=C3c4ccccc4-c4ccccc43)C2=O)CC1 | > 10 µM | 57 nM | > 10000 nM
14 | O=C1CC(=C2c3ccccc3-c3ccccc32)C(=O)N1CCN1CCN(c2ccc(F)cc2)CC1 | > 10 µM | 56 nM | > 10000 nM
15 | O=C1CC(=C2c3ccccc3-c3ccccc32)C(=O)N1CN1CCN(c2cccc(C(F)(F)F)c2)CC1 | > 10 µM | 791 nM | 114 nM
16 | O=C1CC(=C2c3ccccc3-c3ccccc32)C(=O)N1CCN1CCN(c2cccc(C(F)(F)F)c2)CC1 | > 10 µM | > 10000 nM | > 10000 nM
17 | O=C1CC(=C2c3ccccc3-c3ccccc32)C(=O)N1CCN1CCN(c2ccccc2)CC1 | > 10 µM | 196 nM | > 10000 nM
18 | O=C1CC(=C2c3ccccc3-c3ccccc32)C(=O)N1CCCN1CCN(c2ccc(F)cc2)CC1 | > 10 µM | 61 nM | > 10000 nM
19 | COc1ccccc1N1CCN(CC#CCN2C(=O)CC(=C(c3ccccc3)c3ccccc3)C2=O)CC1 |  |  | 6.6 nM
20 | O=C1CC(=C2c3ccccc3-c3ccccc32)C(=O)N1CCCCN1CCN(c2ccc(F)cc2)CC1 | > 10 µM | 266 nM | > 10000 nM
21 | O=C1CC(=C2c3ccccc3-c3ccccc32)C(=O)N1CCCCN1CCN(c2cccc(C(F)(F)F)c2)CC1 | > 1 µM | > 10000 nM | > 1000 nM
22 | COc1ccccc1N1CCN(CCCCN2C(=O)CC(=C3c4ccccc4-c4ccccc43)C2=O)CC1 | > 10 µM | 10 nM | 9 nM
23 | O=C1CC(=C2c3ccccc3-c3ccccc32)C(=O)N1CCN1CCN(c2cccc(Cl)c2)CC1 | > 10 µM | > 10000 nM | > 10000 nM
24 | COc1ccccc1N1CCN(C/C=C/CN2C(=O)CC(=C(c3ccccc3)c3ccccc3)C2=O)CC1 |  |  | 27 nM
25 | O=C1CC(=C(c2ccccc2)c2ccccc2)C(=O)N1CCCCN1CCN(c2cccc(C(F)(F)F)c2)CC1 |  |  | 15 nM
